This note sets out measurements from PubChem BioAssay.

The nature of assay [1]: S. cerevisiae growth inhibition in permissive medium (OD615), pilot counter-assay for S. cerevisiae lifespan shortening project, permissive growth control (AID 705;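 active = growth inhibition above 25% in both replicates, a cutoff set 3 SD above the mean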). The conditions noted are these: OD615, 24 h, at 10 µM, hits give high values. Summed up: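 System: Engineered DeaD yeast | Buffer or medium: SC raffinose/galactose permissive medium | Doses: 10 µM single dose, 0.25% DMSO | Times: 24 h exposure, 30 °C | Measured by: OD615 turbidity read | Read-out: Yeast growth inhibition indicated by reduced 24 h OD615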

Assay [2] in a line: S. cerevisiae growth inhibition in restrictive medium, OD615, pilot screen, restrictive growth control, yeast lifespan reduction project (AID 706;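 active = growth inhibition above a set limit, 3 SD over mean compound inhibition, in both replicates, cut at about 43% in these data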;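 also: modified DeaD lifespan yeast strain shifted to restrictive glucose medium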). The conditions noted are these: OD615, 48 h, at 10 µM, hits give high values. Summed up: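 Assay system: engineered S. cerevisiae DeaD strain; Buffer or medium: CSMM-D glucose medium; Dosing: 10 µM compound, 0.25% DMSO; Times: cell pre-growth 4 h, compound exposure 48 h, 30 °C; Detection: absorbance (optical density) measured at 615 nm.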

The nature of assay [3]: doxorubicin toxicity protection in MRP-1 cells – H69AR cells, CellTiter-Glo, duplicate, MRP-1 activator project, pilot screen (AID 807).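 Also: compound pretreatment 18-22 h then 72 h combined with doxorubicin; 0% = doxorubicin alone and 100% = vehicle without doxorubicin.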 The following applies: H69AR viability with doxorubicin, CellTiter-Glo luminescence; at 10 µM; hits give high values. A general note: In ATP-based viability assays light output follows the ATP content of the culture.
Assay [4] can be described thus: viability of PTEN-null HCT116 cells – cell-based, HCT116 clonal line, CellTiter-Glo, pilot screen (AID 824;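 active = viability at or below 27.92% in each of two runs, the all-compound median minus 4 SD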;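 also: 0% = 20 µM Hyamine control and 100% = vehicle cell control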). The conditions noted are these: HCT116 PTEN-deleted viability, 60 h, at 10 µM, hits give low values.
Assay [5] in a line: RAM pathway blockade in budding yeast – dse1pr::URA3 reporter, 5-FOA selection, pilot screen (AID 869;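 active = inhibition over a set limit, the all-compound mean plus 3 SD, in both replicate runs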;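 also: 0% = DMSO wells with no growth and 100% = 10 µM 1-NA-PP1 with full growth; RAM network block rescues cells from 5-FOA so hits raise OD615 growth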). The conditions noted are these: S. cerevisiae dse1pr::URA3 5-FOA growth, OD615, 2 d; at 10 µM; hits give high values; strain carries analog-sensitive mutant Cbk1 kinase.
Assay [6] in a line: RAM signaling pathway blockade in yeast – S. cerevisiae, Pdr1DBD-CYC8 efflux-inhibited sensitized strain, primary screen (AID 1298;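 active = RAM network inhibition above 8.4% in each of two replicates, 3 SD over the compound average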;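 also: 0% = DMSO untreated cells without growth and 100% = 10 µM 1-NA-PP1 full growth; higher means more yeast growth rescued from 5-FOA killing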). The following applies: S. cerevisiae cbk1-as DSE1-URA3 strain, 5-FOA growth OD615, 2 d; at 50 µM; hits give high values.
Assay [7] can be described thus: viability of HCT116 without oncogenic beta-catenin – human colon tumor cells, pilot screen (AID 823;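 active = cell viability at or below a set limit in both duplicate runs, the limit being the all-compound median minus 4 SD, cut at about 23% in these data, passing the limit was not always enough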;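 also: 0% = wells killed by 20 µM Hyamine and 100% = untreated DMSO cell wells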). The following applies: HCT116 beta-catenin knockout viability, CellTiter-Glo, 60 h; at 10 µM; hits give low values.

Unmarked numbers belong to inactive results. Results filed as inconclusive are left out. Calls of active or inactive are those of the source.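 The calls were made as follows, unless noted: active = viability increase at or above a cutoff of the median across tested compounds plus 3 SD (cut at about 8.5% in these data, passing the limit was not always enough); inconclusive = some gains above the cutoff, reason not given; inactive = the rest.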

The term viability denotes a read-out of living cells in per cent, often relative to untreated cells. Broadly, the inhibition is the change of the read-out against control, counted positive when it falls.

As to `CCN(CC)C(=O)C(C)N(C#N)c1nc(NC(C)C)nc(NC(C)C)n1` (stereo unspecified), the growth inhibition in assay [1] is -9.32%; in assay [2], -0.315%. Also, the viability increase in assay [3] was -3.7%. The viability in assay [4] was 101%. Also, the inhibition in assay [5] is 0.715%. Further, the RAM network inhibition in assay [6] is 2.25%.

Regarding `Cc1cc(NC(=O)c2ccc3c(c2)C(=O)N(C2CCCCC2)C3=O)no1`, the results for the growth inhibition in assay [1] and in assay [2] were -4.59% and -6.9%, respectively. For the same compound, the viability increase in assay [3] is -6.76%. Also, in assay [4], the viability was 41.5%. In addition, in assay [6], the RAM network inhibition is 3.39%.

As for `Cc1cc(C)c(S(=O)(=O)NCC2CCC(C(=O)NCCCN3CCOCC3)CC2)c(C)c1` (stereo unspecified), the growth inhibition is -6.14% in assay [1] and 7.86% in assay [2]. In assay [3], the viability increase was -3.2%. Further, the viability in assay [7] was 81.3%. The inhibition in assay [5] is 0.675%. In assay [6], the RAM network inhibition was -0.63%.

As for `COc1cc2[nH]c(=O)n(CCC(=O)N3CCN(c4cccc(C)c4C)CC3)c(=O)c2cc1OC`, the growth inhibition in assay [1] is 2.25%; in assay [2] it was -5.83%. Moreover, in assay [3], the viability increase was -5.18%. In addition, the viability in assay [7] is 84.2%. The inhibition in assay [5] is 0.615%. The RAM network inhibition in assay [6] was 5.67%.

`CCOC(=O)C1CCN(C(=O)c2oc3ccc(S(=O)(=O)N4CC(C)CC(C)C4)cc3c2C)CC1` (stereo unspecified): the growth inhibition is 1.57% in assay [1] and -4.64% in assay [2]. In addition, the viability increase in assay [3] is -6.15%. In assay [4], the viability was 52.7%. The inhibition in assay [5] is -1.02%. The RAM network inhibition in assay [6] is 5.32%.

`COc1ccc(C2C(C(=O)N3CCN(c4ccccc4F)CC3)c3ccccc3C(=O)N2C)cc1` (stereo unspecified): the growth inhibition was -12.2% in assay [1] and -6.36% in assay [2]. In addition, the viability increase in assay [3] is -5.64%. Also, the viability in assay [4] is 74.3%. In addition, in assay [5], the inhibition is 1.3%. In assay [6], the RAM network inhibition was 4.16%.

For the compound `COc1ccccc1N1CCN(CC(O)COc2ccc3c(C)cc(=O)oc3c2)CC1` (stereo unspecified), the growth inhibition is -3.12% in assay [1] and -9.43% in assay [2]. In addition, in assay [3], the viability increase was -2.57%. Moreover, the viability in assay [4] is 92.3%. Moreover, the inhibition in assay [5] is 1.95%. In addition, the RAM network inhibition in assay [6] was 2.88%.

With `Cc1ccccc1-c1ccc(Nc2ccc(N3CCOCC3)cc2)nn1`, the growth inhibition in assay [1] is -3.44%; in assay [2], 15.8%. Besides, the viability increase in assay [3] is -5.91%. In addition, the viability in assay [7] was 81%. Besides, the inhibition in assay [5] was 0.46%. In assay [6], the RAM network inhibition is 2.5%.

As to `CCOC(=O)N1CCN(C(=O)CN(c2cccc(C(F)(F)F)c2)S(C)(=O)=O)CC1`, the growth inhibition in assay [1] is -9.57%; in assay [2], -1.87%. The viability increase in assay [3] was -4.09%. Besides, the viability in assay [4] is 88.9%. Also, the inhibition in assay [5] is 0.905%. The RAM network inhibition in assay [6] was 4.83%.

For the compound `CC(=O)c1ccc(C(=O)Nc2nnc(-c3ccc(Cl)cc3)o2)cc1`, the growth inhibition in assay [1] was -1.45%; in assay [2] it was 17%. In assay [3], the viability increase is -3.75%. Moreover, the viability in assay [4] is 22.3% (active). The RAM network inhibition in assay [6] is 2.8%.

Consider `O=C1C(Cl)=C(Nc2ccccc2O)C(=O)N1c1ccccc1`, for which the growth inhibition in assay [1] is -42%; in assay [2], -9.91%. In addition, in assay [3], the viability increase is -6.15%. Besides, the viability in assay [7] was 81.7%. Besides, in assay [5], the inhibition is 2.32%. Further, in assay [6], the RAM network inhibition is 5.61%.

As for `COc1ccc(S(=O)(=O)C(C#N)c2nc3ccccc3nc2N2CCC(C)CC2)cc1` (stereo unspecified), the growth inhibition in assay [1] was -12.1%; in assay [2], -14.1%. In addition, the viability increase in assay [3] is -4.72%. Further, in assay [4], the viability was 87.9%. In addition, the inhibition in assay [5] is 3.85%. Also, the RAM network inhibition in assay [6] was 8.8%.

Turning to `c1ccc(-c2noc(-c3cccnc3)n2)cc1`, the growth inhibition in assay [1] is 5.9%; in assay [2], 2.4%. In addition, in assay [3], the viability increase was -3.8%. The viability in assay [4] was 95.2%. Besides, in assay [5], the inhibition was -0.04%. In addition, in assay [6], the RAM network inhibition is 3.95%.

In the case of `O=C(Cc1ccc(Cl)cc1)Nc1ccccc1CO`, the growth inhibition in assay [1] was 0.105%; in assay [2] it was -1.33%. Moreover, the viability increase in assay [3] was 0.18%. The viability in assay [4] was 101%. The inhibition in assay [5] is 0.45%. For the same compound, the RAM network inhibition in assay [6] was 5.48%.

For `C=C(C)Cn1c(CCNC(=O)CCC)nc2ccccc21`, the growth inhibition is -9.26% in assay [1] and -10.3% in assay [2]. Besides, the viability increase in assay [3] was -0.98%. The viability in assay [7] is 99.1%. Moreover, in assay [5], the inhibition was 1.54%. The RAM network inhibition in assay [6] was 2.19%.

Regarding `Cn1c(=O)[nH]c(=O)c2c1nc(Sc1ncccn1)n2CCCc1ccccc1`, the growth inhibition is -10.3% in assay [1] and -9.67% in assay [2]. In addition, the viability increase in assay [3] is -4.15%. Further, the viability in assay [7] is 97%. Further, the inhibition in assay [5] was 1.43%. Besides, the RAM network inhibition in assay [6] was 7.26%.

On to `Cc1c(C(=O)NCC2CCCO2)oc2ccc(S(=O)(=O)N3CCCC3)cc12` (stereo unspecified), for which the growth inhibition was -6.79% in assay [1] and -3.9% in assay [2]. In addition, the viability increase in assay [3] was -2.38%. Also, the viability in assay [4] is 91.6%. The inhibition in assay [5] was 2%. Moreover, in assay [6], the RAM network inhibition is 1.44%.

Regarding `Cc1ccc(C(=O)c2cn[nH]c2-c2cc(Cl)ccc2O)cc1`, the figures for the growth inhibition in assay [1] and in assay [2] were 7.61% and 1.2%, respectively. In addition, the viability increase in assay [3] was -0.14%. In addition, the viability in assay [7] was 95.7%. The inhibition in assay [5] was 1.08%. In assay [6], the RAM network inhibition was -1.14%.
